In ChEMBL document CHEMBL5303300, “EUbOPEN Chemogenomics Library - Multiplex” (2023):
“And” between values parts separate entries of the source, which are not always exact repeats. Identical values can stand only once.

Test system: Fibroblast
Test: Multiplex assay against human fibroblast
Type: toxicity, cell-based
Conditions: number of replicates 2
How it was run: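 Compound was added to live cells that had been stained at seeding with Hoechst33342, BioTracker Green Microtubule Cytoskeleton Dye, MitoTracker Red and Annexin V Alexa Fluor 680, and imaging followed on a CQ1 microscope at 37°C and 5% CO2. CellPathfinder machine-learning gating divided cells into Hoechst high-intensity objects or normal cells, normal cells into healthy, pyknosed or fragmented nuclei, and pyknosed cells into mitotic or apoptotic. Tubulin, mitochondrial-mass and membrane-permeability phenotypes are per cents of healthy-nucleus cells.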

[1] = 12 h, 1 µM, compound concentration 1 uM
[2] = 12 h, 10 µM, compound concentration 10 uM
[3] = 24 h, 1 µM, compound concentration 1 uM
[4] = 24 h, 10 µM, compound concentration 10 uM
[5] = 48 h, 1 µM, compound concentration 1 uM
[6] = 48 h, 10 µM, compound concentration 10 uM

C[C@@H](OC[C@@]1(c2ccccc2)CC[C@]2(CCC(=O)N2)CN1)c1cc(C(F)(F)F)cc(C(F)(F)F)c1 [ROLAPITANT]
Population Apoptotic (%) [1]: 32% and 48%
Population Fragmented Nuclei (%) [1]: 7% and 12%
Population Healthy Nuclei (%) [1]: 76% and 62%
Population Hoechst High Intensity Objects (%) [1]: 0%
Population Membrane Permeable-Phenotype (%) [1]: 9% and 4%
Population Mitochondria Different-Phenotype (%) [1]: 4% and 2%
Population Mitotic Cells (%) [1]: 67% and 51%
Population Normal (%) [1]: 100% and 99%
Population Pyknosed Nuclei (%) [1]: 15% and 25%
Population Tubulin-Different-Phenotype (%) [1]: 26% and 13%
Total Cell Count [1]: 195 and 264
Population Apoptotic (%) [2]: 40% and 46%
Population Fragmented Nuclei (%) [2]: 17% and 10%
Population Healthy Nuclei (%) [2]: 67% and 71%
Population Hoechst High Intensity Objects (%) [2]: 0%
Population Membrane Permeable-Phenotype (%) [2]: 5% and 6%
Population Mitochondria Different-Phenotype (%) [2]: 7% and 3%
Population Mitotic Cells (%) [2]: 60% and 53%
Population Normal (%) [2]: 100%
Population Pyknosed Nuclei (%) [2]: 15% and 17%
Population Tubulin-Different-Phenotype (%) [2]: 45% and 26%
Total Cell Count [2]: 131 and 146
Population Apoptotic (%) [3]: 40% and 55%
Population Fragmented Nuclei (%) [3]: 15% and 13%
Population Healthy Nuclei (%) [3]: 74% and 66%
Population Hoechst High Intensity Objects (%) [3]: 0%
Population Membrane Permeable-Phenotype (%) [3]: 2% and 8%
Population Mitochondria Different-Phenotype (%) [3]: 1%
Population Mitotic Cells (%) [3]: 60% and 44%
Population Normal (%) [3]: 100%
Population Pyknosed Nuclei (%) [3]: 9% and 20%
Population Tubulin-Different-Phenotype (%) [3]: 19% and 18%
Total Cell Count [3]: 202 and 257
Population Apoptotic (%) [4]: 52% and 60%
Population Fragmented Nuclei (%) [4]: 23% and 16%
Population Healthy Nuclei (%) [4]: 62% and 66%
Population Hoechst High Intensity Objects (%) [4]: 0%
Population Membrane Permeable-Phenotype (%) [4]: 2% and 3%
Population Mitochondria Different-Phenotype (%) [4]: 14% and 5%
Population Mitotic Cells (%) [4]: 47% and 40%
Population Normal (%) [4]: 100%
Population Pyknosed Nuclei (%) [4]: 14% and 16%
Population Tubulin-Different-Phenotype (%) [4]: 59% and 28%
Total Cell Count [4]: 134 and 153
Population Apoptotic (%) [5]: 58% and 66%
Population Fragmented Nuclei (%) [5]: 13% and 11%
Population Healthy Nuclei (%) [5]: 78% and 74%
Population Hoechst High Intensity Objects (%) [5]: 0%
Population Membrane Permeable-Phenotype (%) [5]: 4% and 8%
Population Mitochondria Different-Phenotype (%) [5]: 1%
Population Mitotic Cells (%) [5]: 41% and 33%
Population Normal (%) [5]: 100%
Population Pyknosed Nuclei (%) [5]: 8% and 14%
Population Tubulin-Different-Phenotype (%) [5]: 14% and 11%
Total Cell Count [5]: 204 and 254
Population Apoptotic (%) [6]: 85% and 93%
Population Fragmented Nuclei (%) [6]: 32% and 23%
Population Healthy Nuclei (%) [6]: 58% and 67%
Population Hoechst High Intensity Objects (%) [6]: 0%
Population Membrane Permeable-Phenotype (%) [6]: 5% and 3%
Population Mitochondria Different-Phenotype (%) [6]: 3% and 6%
Population Mitotic Cells (%) [6]: 14% and 6%
Population Normal (%) [6]: 100%
Population Pyknosed Nuclei (%) [6]: 8% and 9%
Population Tubulin-Different-Phenotype (%) [6]: 44% and 20%
Total Cell Count [6]: 158 and 167

CCCNc1ccc2ncc(-c3ccncc3)n2n1
Population Apoptotic (%) [1]: 30% and 34%
Population Fragmented Nuclei (%) [1]: 4% and 14%
Population Healthy Nuclei (%) [1]: 65% and 63%
Population Hoechst High Intensity Objects (%) [1]: 0%
Population Membrane Permeable-Phenotype (%) [1]: 14% and 6%
Population Mitochondria Different-Phenotype (%) [1]: 0%
Population Mitotic Cells (%) [1]: 69% and 65%
Population Normal (%) [1]: 100%
Population Pyknosed Nuclei (%) [1]: 29% and 21%
Population Tubulin-Different-Phenotype (%) [1]: 18% and 9%
Total Cell Count [1]: 144 and 202
Population Apoptotic (%) [2]: 51% and 53%
Population Fragmented Nuclei (%) [2]: 12% and 10%
Population Healthy Nuclei (%) [2]: 70% and 75%
Population Hoechst High Intensity Objects (%) [2]: 0%
Population Membrane Permeable-Phenotype (%) [2]: 4% and 3%
Population Mitochondria Different-Phenotype (%) [2]: 5% and 1%
Population Mitotic Cells (%) [2]: 48% and 46%
Population Normal (%) [2]: 100%
Population Pyknosed Nuclei (%) [2]: 17% and 13%
Population Tubulin-Different-Phenotype (%) [2]: 27% and 17%
Total Cell Count [2]: 157 and 204
Population Apoptotic (%) [3]: 38% and 42%
Population Fragmented Nuclei (%) [3]: 9% and 14%
Population Healthy Nuclei (%) [3]: 61% and 63%
Population Hoechst High Intensity Objects (%) [3]: 0%
Population Membrane Permeable-Phenotype (%) [3]: 9% and 8%
Population Mitochondria Different-Phenotype (%) [3]: 2% and 1%
Population Mitotic Cells (%) [3]: 61% and 57%
Population Normal (%) [3]: 100%
Population Pyknosed Nuclei (%) [3]: 29% and 21%
Population Tubulin-Different-Phenotype (%) [3]: 25% and 13%
Total Cell Count [3]: 143 and 193
Population Apoptotic (%) [4]: 75% and 65%
Population Fragmented Nuclei (%) [4]: 18% and 15%
Population Healthy Nuclei (%) [4]: 65% and 68%
Population Hoechst High Intensity Objects (%) [4]: 0%
Population Membrane Permeable-Phenotype (%) [4]: 5% and 3%
Population Mitochondria Different-Phenotype (%) [4]: 8% and 7%
Population Mitotic Cells (%) [4]: 25% and 34%
Population Normal (%) [4]: 99% and 100%
Population Pyknosed Nuclei (%) [4]: 16%
Population Tubulin-Different-Phenotype (%) [4]: 33% and 30%
Total Cell Count [4]: 151 and 200
Population Apoptotic (%) [5]: 55% and 59%
Population Fragmented Nuclei (%) [5]: 14% and 20%
Population Healthy Nuclei (%) [5]: 57% and 59%
Population Hoechst High Intensity Objects (%) [5]: 0%
Population Membrane Permeable-Phenotype (%) [5]: 15% and 8%
Population Mitochondria Different-Phenotype (%) [5]: 1% and 0%
Population Mitotic Cells (%) [5]: 44% and 40%
Population Normal (%) [5]: 100% and 99%
Population Pyknosed Nuclei (%) [5]: 28% and 19%
Total Cell Count [5]: 150 and 228
Population Apoptotic (%) [6]: 61% and 80%
Population Fragmented Nuclei (%) [6]: 14% and 13%
Population Healthy Nuclei (%) [6]: 60% and 61%
Population Hoechst High Intensity Objects (%) [6]: 0%
Population Membrane Permeable-Phenotype (%) [6]: 11% and 4%
Population Mitochondria Different-Phenotype (%) [6]: 6% and 5%
Population Mitotic Cells (%) [6]: 38% and 20%
Population Normal (%) [6]: 99%
Population Pyknosed Nuclei (%) [6]: 24% and 25%
Population Tubulin-Different-Phenotype (%) [6]: 45% and 33%
Total Cell Count [6]: 149 and 198
